Experimental data published in ChEMBL document CHEMBL3272012, “5-(Tetradecyloxy)-2-furancarboxylic acid and related hypolipidemic fatty acid-like alkyloxyarylcarboxylic acids” (J Med Chem, 1977).
Values belong to the compound of their own block, whether it stands above or below them.

What was measured:
Rattus norvegicus [1] = experiment: Hypolipidemic activity in Wistar rat assessed as reduction in plasma cholesterol level at 381 umol/kg/day administered through diet for 4 days; format: functional; conditions: 96 h
In short: (§1)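 Young male Wistar rats, 170-190 g at start, in groups of six, given compound mixed into Purina Lab Chow ad libitum for 4 or 10 days as stated. Daily dose was calculated from food consumption and body weight. Plasma was taken by cardiac puncture at the end and cholesterol measured by automated procedure. Results are % reduction versus a concurrent untreated control group, with Student's t test.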

Rattus norvegicus [2] = experiment: Increase in liver weight in Wistar rat at 381 umol/kg/day administered through diet for 4 days; format: ADME, organism-based; conditions: in vivo, po, 96 h
Rattus norvegicus [3] = experiment: Hypolipidemic activity in Wistar rat assessed as reduction in plasma triglyceride level at 381 umol/kg/day administered through diet for 4 days; format: functional; conditions: 96 h
In short: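 Young male Wistar rats (170-190 g initial weight), groups of six, fed test compound mixed into Purina Lab Chow ad libitum; daily dose calculated from food consumption and body weight. Bled by cardiac puncture at end of treatment; plasma triglycerides measured by automated procedure. Results given as percent reduction versus a simultaneous untreated control group, with significance by Student's t test.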

Rattus norvegicus [4] = experiment: Hypolipidemic activity in Wistar rat assessed as reduction in plasma triglyceride level at 449 umol/kg/day administered through diet for 4 days; format: functional; conditions: 96 h
Rattus norvegicus [5] = experiment: Hypolipidemic activity in Wistar rat assessed as reduction in plasma cholesterol level at 449 umol/kg/day administered through diet for 4 days; format: functional; conditions: 96 h
In short: (§2)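 Young male Wistar rats, 170-190 g initial weight, groups of six, given compound mixed thoroughly into Purina Lab Chow ad libitum for 4 or 10 days as stated. Daily dose calculated from food consumption and body weight. Bled by cardiac puncture at end of treatment; plasma cholesterol measured by automated procedure. Expressed as percent reduction versus simultaneous untreated control group; Student's t test.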

Rattus norvegicus [6] = experiment: Increase in liver weight in Wistar rat at 449 umol/kg/day administered through diet for 4 days; format: ADME, organism-based; conditions: in vivo, po, 96 h
Rattus norvegicus [7] = experiment: Hypolipidemic activity in Wistar rat assessed as reduction in plasma cholesterol level at 606 umol/kg/day administered through diet for 10 days; format: functional; conditions: 240 h
In short: (§3)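 Young male Wistar rats (initial weight 170-190 g), groups of six, fed compound mixed into Purina Lab Chow ad libitum for 4 or 10 days; daily dose calculated from food consumption and body weight. Bled by cardiac puncture; plasma cholesterol and triglycerides by automated procedures; percent reduction versus simultaneous untreated controls, Student's t test.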

Rattus norvegicus [8] = experiment: Increase in liver weight in Wistar rat at 606 umol/kg/day administered through diet for 10 days; format: ADME, organism-based; conditions: in vivo, po, 240 h
Rattus norvegicus [9] = experiment: Hypolipidemic activity in Wistar rat assessed as reduction in plasma triglyceride level at 606 umol/kg/day administered through diet for 10 days; format: functional; conditions: 240 h
Rattus norvegicus [10] = experiment: Hypolipidemic activity in Wistar rat assessed as reduction in plasma cholesterol level at 420 umol/kg/day administered through diet for 10 days; format: functional; conditions: 240 h; in short: as §2
Rattus norvegicus [11] = experiment: Increase in cholesterol level in Wistar rat liver at 420 umol/kg/day administered through diet for 10 days; format: ADME, organism-based; conditions: in vivo, po, 240 h
In short: (§4)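 Male Wistar rats (170-190 g), six per group, given compound by admixture to lab chow ad libitum for 4 or 10 days, dose derived from food intake. Liver cholesterol determined by automated procedure, expressed as mg/g wet tissue, compared with an untreated control group by Student's t test.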

Rattus norvegicus [12] = experiment: Increase in liver weight in Wistar rat at 420 umol/kg/day administered through diet for 10 days; format: ADME, organism-based; conditions: in vivo, po, 240 h
Rattus norvegicus [13] = experiment: Hypolipidemic activity in Wistar rat assessed as reduction in plasma triglyceride level at 420 umol/kg/day administered through diet for 10 days; format: functional; conditions: 240 h; in short: as §3
Rattus norvegicus [14] = experiment: Hypolipidemic activity in Wistar rat assessed as reduction in plasma cholesterol level at 418 umol/kg/day administered through diet for 4 days; format: functional; conditions: 96 h; in short: as §2
Rattus norvegicus [15] = experiment: Hypolipidemic activity in Wistar rat assessed as reduction in plasma triglyceride level at 418 umol/kg/day administered through diet for 4 days; format: functional; conditions: 96 h; in short: as §3
Rattus norvegicus [16] = experiment: Increase in liver weight in Wistar rat at 418 umol/kg/day administered through diet for 4 days; format: ADME, organism-based; conditions: in vivo, po, 96 h
In short: (§5)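 Male Wistar rats (170-190 g initial), groups of six, dosed via diet ad libitum for 4 or 10 days, daily dose from food consumption. Liver wet weight measured, expressed as g/100 g final body weight, compared with untreated controls run simultaneously.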

Rattus norvegicus [17] = experiment: Hypolipidemic activity in Wistar rat assessed as reduction in plasma cholesterol level at 675 umol/kg/day administered through diet for 10 days; format: functional; conditions: 240 h; in short: as §3
Rattus norvegicus [18] = experiment: Increase in liver weight in Wistar rat at 675 umol/kg/day administered through diet for 10 days; format: ADME, organism-based; conditions: in vivo, po, 240 h
Rattus norvegicus [19] = experiment: Hypolipidemic activity in Wistar rat assessed as reduction in plasma triglyceride level at 675 umol/kg/day administered through diet for 10 days; format: functional; conditions: 240 h
Rattus norvegicus [20] = experiment: Increase in cholesterol level in Wistar rat liver at 419 umol/kg/day administered through diet for 10 days; format: ADME, organism-based; conditions: in vivo, po, 240 h; in short: as §4
Rattus norvegicus [21] = experiment: Increase in liver weight in Wistar rat at 419 umol/kg/day administered through diet for 10 days; format: ADME, organism-based; conditions: in vivo, po, 240 h; in short: as §5
Rattus norvegicus [22] = experiment: Hypolipidemic activity in Wistar rat assessed as reduction in plasma triglyceride level at 419 umol/kg/day administered through diet for 10 days; format: functional; conditions: 240 h; in short: as §3
Rattus norvegicus [23] = experiment: Hypolipidemic activity in Wistar rat assessed as reduction in plasma cholesterol level at 419 umol/kg/day administered through diet for 10 days; format: functional; conditions: 240 h; in short: as §2
Rattus norvegicus [24] = experiment: Increase in liver weight in Wistar rat at 482 umol/kg/day administered through diet for 4 days; format: ADME, organism-based; conditions: in vivo, po, 96 h; in short: as §5
Rattus norvegicus [25] = experiment: Hypolipidemic activity in Wistar rat assessed as reduction in plasma cholesterol level at 482 umol/kg/day administered through diet for 4 days; format: functional; conditions: 96 h; in short: as §2
Rattus norvegicus [26] = experiment: Hypolipidemic activity in Wistar rat assessed as reduction in plasma triglyceride level at 482 umol/kg/day administered through diet for 4 days; format: functional; conditions: 96 h; in short: as §3
Rattus norvegicus [27] = experiment: Hypolipidemic activity in Wistar rat assessed as reduction in plasma triglyceride level at 480 umol/kg/day administered through diet for 4 days; format: functional; conditions: 96 h
Rattus norvegicus [28] = experiment: Hypolipidemic activity in Wistar rat assessed as reduction in plasma cholesterol level at 480 umol/kg/day administered through diet for 4 days; format: functional; conditions: 96 h; in short: as §2
Rattus norvegicus [29] = experiment: Increase in liver weight in Wistar rat at 480 umol/kg/day administered through diet for 4 days; format: ADME, organism-based; conditions: in vivo, po, 96 h
Rattus norvegicus [30] = experiment: Hypolipidemic activity in Wistar rat assessed as reduction in plasma cholesterol level at 456 umol/kg/day administered through diet for 10 days; format: functional; conditions: 240 h; in short: as §2
Rattus norvegicus [31] = experiment: Hypolipidemic activity in Wistar rat assessed as reduction in plasma triglyceride level at 456 umol/kg/day administered through diet for 10 days; format: functional; conditions: 240 h
Rattus norvegicus [32] = experiment: Hypolipidemic activity in Wistar rat assessed as reduction in plasma triglyceride level at 439 umol/kg/day administered through diet for 10 days; format: functional; conditions: 240 h; in short: as §3
Rattus norvegicus [33] = experiment: Hypolipidemic activity in Wistar rat assessed as reduction in plasma cholesterol level at 439 umol/kg/day administered through diet for 10 days; format: functional; conditions: 240 h; in short: as §2
Rattus norvegicus [34] = experiment: Increase in liver weight in Wistar rat at 439 umol/kg/day administered through diet for 10 days; format: ADME, organism-based; conditions: in vivo, po, 240 h; in short: as §5
Rattus norvegicus [35] = experiment: Hypolipidemic activity in Wistar rat assessed as reduction in plasma cholesterol level at 505 umol/kg/day administered through diet for 4 days; format: functional; conditions: 96 h; in short: as §2
Rattus norvegicus [36] = experiment: Increase in liver weight in Wistar rat at 505 umol/kg/day administered through diet for 4 days; format: ADME, organism-based; conditions: in vivo, po, 96 h
Rattus norvegicus [37] = experiment: Hypolipidemic activity in Wistar rat assessed as reduction in plasma triglyceride level at 505 umol/kg/day administered through diet for 4 days; format: functional; conditions: 96 h
Rattus norvegicus [38] = experiment: Hypolipidemic activity in Wistar rat assessed as reduction in plasma cholesterol level at 411 umol/kg/day administered through diet for 10 days; format: functional; conditions: 240 h; in short: as §1
Rattus norvegicus [39] = experiment: Hypolipidemic activity in Wistar rat assessed as reduction in plasma triglyceride level at 411 umol/kg/day administered through diet for 10 days; format: functional; conditions: 240 h

- Activity (Rattus norvegicus [2]): 0%
Compound: CCCCCCCCCCCCCCOc1c(Cl)cc(C(=O)OC)cc1Cl
- inhibition in vivo at 381 µmol/kg (Rattus norvegicus [1]): 1%
- inhibition in vivo at 381 µmol/kg (Rattus norvegicus [3]): 73%

- Activity (Rattus norvegicus [6]): 5%
Compound: CCCCCCCCCCCCCCOc1ccc(C(=O)N(CC)CC)cc1
- inhibition in vivo at 449 µmol/kg (Rattus norvegicus [4]): 0%
- inhibition in vivo at 449 µmol/kg (Rattus norvegicus [5]): 0%

- Activity (Rattus norvegicus [8]): 2%
Compound: CCCCCCc1ccc(C(=O)CC(=O)OC)cc1
- inhibition in vivo at 606 µmol/kg (Rattus norvegicus [7]): 2%
- inhibition in vivo at 606 µmol/kg (Rattus norvegicus [9]): 35%

- Activity (Rattus norvegicus [11]): 3%
- Activity (Rattus norvegicus [12]): 0%
Compound: CCCCCCCCCCCCCCOc1ccc(SCC(=O)O)cc1
- inhibition in vivo at 420 µmol/kg (Rattus norvegicus [10]): 16%
- inhibition in vivo at 420 µmol/kg (Rattus norvegicus [13]): 11%

- Activity (Rattus norvegicus [16]): 0%
Compound: CCCCCCCCCCCCCCOc1ccc(C(=O)OCC)cc1Cl
- inhibition in vivo at 418 µmol/kg (Rattus norvegicus [14]): 0%
- inhibition in vivo at 418 µmol/kg (Rattus norvegicus [15]): 0%

- Activity (Rattus norvegicus [18]): 1%
Compound: CCCCCCOc1ccc(C(=O)O)cc1
- inhibition in vivo at 675 µmol/kg (Rattus norvegicus [17]): 6%
- inhibition in vivo at 675 µmol/kg (Rattus norvegicus [19]): 16%

- Activity (Rattus norvegicus [20]): 17%
- Activity (Rattus norvegicus [21]): 5%
Compound: CCCCCCCCCCCCCCCCOc1ccc(C(=O)O)cc1
- inhibition in vivo at 419 µmol/kg (Rattus norvegicus [22]): 55%
- inhibition in vivo at 419 µmol/kg (Rattus norvegicus [23]): 15%

- Activity (Rattus norvegicus [24]): 4%
Compound: CCCCCCCCCCCCCCOc1ccc(C#N)cc1
- inhibition in vivo at 482 µmol/kg (Rattus norvegicus [25]): 10%
- inhibition in vivo at 482 µmol/kg (Rattus norvegicus [26]): 6%

- Activity (Rattus norvegicus [29]): 1%
Compound: CCCCCCCCCCCCCCOc1ccc(-c2nnn[nH]2)cc1
- inhibition in vivo at 480 µmol/kg (Rattus norvegicus [27]): 0%
- inhibition in vivo at 480 µmol/kg (Rattus norvegicus [28]): 0%

Compound: CCCCCCCCCCCCCCCCOc1ccccc1C(=O)CC(=O)OC
- inhibition in vivo at 456 µmol/kg (Rattus norvegicus [30]): 10%
- inhibition in vivo at 456 µmol/kg (Rattus norvegicus [31]): 23%

- Activity (Rattus norvegicus [34]): 8%
Compound: CCCCCCCCCCCCCCOc1ccc(C(=O)CC(N)=O)cc1
- inhibition in vivo at 439 µmol/kg (Rattus norvegicus [32]): 3%
- inhibition in vivo at 439 µmol/kg (Rattus norvegicus [33]): 4%

- Activity (Rattus norvegicus [36]): 4%
Compound: CCCCCCCCCCCCOc1cccc(C(=O)OC)c1
- inhibition in vivo at 505 µmol/kg (Rattus norvegicus [35]): 7%
- inhibition in vivo at 505 µmol/kg (Rattus norvegicus [37]): 55%

Compound: CCCCCCCCCCc1ccc(C(=O)CC(=O)OC)cc1
- inhibition in vivo at 411 µmol/kg (Rattus norvegicus [38]): 30%
- inhibition in vivo at 411 µmol/kg (Rattus norvegicus [39]): 69%
